Key:
[1] = Evaluated for the neurotoxicity against NB2a Neuroblastoma cells.; assay type: functional, cell-based, Mus musculus
Outline: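 Neurite outgrowth assay in NB2a neuroblastoma cells grown in high-glucose DMEM with 5% horse serum and 5% fetal calf serum, 37 °C, 5% CO2. Cells plated at 15 000 cells/mL. After 24 h, switched to serum-free medium with 0.5 mM dibutyryl cAMP plus drug at 10 and 0.1 µM for a further 24 h. Cells fixed in formaldehyde and stained with Coomassie. Average neurite length per cell measured by image analysis over 10 fields of about 20 cells; IC50 reported.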

Plasmodium falciparum [2] = test: Antimalarial activity against chloroquine-resistant Plasmodium falciparum W2; assay type: functional, organism-based
Plasmodium falciparum [3] = test: Antimalarial activity against chloroquine-sensitive Plasmodium falciparum D6; assay type: functional, organism-based
Mus musculus [4] = test: Evaluated for the percentage of subcutaneously to Plasmodium berghei infected mice on days 3, 4, and 5 post infection.; assay type: functional
Outline: (§1)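 Modified Thompson test. Five-week-old CD-1 mice infected ip on day 0 with drug-sensitive P. berghei KBG 173 trophozoites from a donor mouse at 60% parasitemia. Groups of five or seven mice dosed sc b.i.d. on days 3, 4 and 5 at 64 mg/kg/day. Parasitemia read on Giemsa-stained blood films on day 6, then weekly to day 60. Survival followed; mice alive and blood-film negative at day 60 counted as cured.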

Mus musculus [5] = test: Evaluated for the survival of the mice when 64 mg/kg/day was administered subcutaneously to Plasmodium berghei infected mice on days 3, 4, and 5 post infection; 7/C(C=survival beyond 60 days); assay type: functional, organism-based; outline: as §1
Mus musculus [6] = test: Evaluated for the survival of the mice when 128 mg/kg/day was administered orally to Plasmodium berghei infected mice on days 3, 4, and 5 post infection; 5/C(C=survival beyond 60 days); assay type: functional, organism-based
Outline: as §1, with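 “po” for “sc”, “128” for “64”, “Giemsa” for “Parasitemia read on Giemsa-stained”, “films taken” for “films”, “Day of death recorded;” for “Survival followed;”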

Mus musculus [7] = test: Evaluated for the survival of the mice when 128 mg/kg/day was administered orally to Plasmodium berghei infected mice on days 3, 4, and 5 post infection.1/8, 2/16, 1/32, 3/C(C=survival beyond 60 days); assay type: functional, organism-based
Outline: as §1, with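 “po” for “sc”, “128” for “64”, “Giemsa” for “Parasitemia read on Giemsa-stained”, “films taken” for “films”, “Day of death recorded;” for “Survival followed;”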

Mus musculus [8] = test: Evaluated for the survival of the mice when 64 mg/kg/day was administered subcutaneously to Plasmodium berghei infected mice on days 3, 4, and 5 post infection;1/8, 2/9, 1/10, 1/13; assay type: functional, organism-based; outline: as §1
Mus musculus [9] = test: Evaluated for the survival of the mice when 64 mg/kg/day was administered subcutaneously to Plasmodium berghei infected mice on days 3, 4, and 5 post infection;1/8, 1/9, 1/10, 1/12, 1/15; assay type: functional, organism-based; outline: as §1
Mus musculus [10] = test: Evaluated for the survival of the mice when 128 mg/kg/day was administered orally to Plasmodium berghei infected mice on days 3, 4, and 5 post infection;1/9 1/26 3/C(C=survival beyond 60 days); assay type: functional, organism-based
Outline: as §1, with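 “po” for “sc”, “128” for “64”, “Giemsa” for “Parasitemia read on Giemsa-stained”, “films taken” for “films”, “Day of death recorded;” for “Survival followed;”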

Mus musculus [11] = test: Evaluated for the survival of the mice when 128 mg/kg/day was administered orally to Plasmodium berghei infected mice on days 3, 4, and 5 post infection; 1/15; 1/17; 1/18; 2/C(C=Survival beyond 60 days); assay type: functional, organism-based
Outline: as §1, with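 “po” for “sc”, “128” for “64”, “Giemsa” for “Parasitemia read on Giemsa-stained”, “films taken” for “films”, “Day of death recorded;” for “Survival followed;”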

Mus musculus [12] = test: Evaluated for the survival of the mice when 64 mg/kg/day was administered subcutaneously to Plasmodium berghei infected mice on days 3, 4, and 5 post infection;1/9, 2/10, 1/18, 1/19; assay type: functional, organism-based; outline: as §1

SMILES | IC50 [1] [nM] | IC50 (Plasmodium falciparum [2]) [nM] | IC50 (Plasmodium falciparum [3]) [nM] | Parasitemia (Mus musculus [4]) [%] | also measured
CO[C@H]1O[C@@H]2O[C@@]3(C)CC[C@H]4[C@H](C)CC[C@@H]([C@H]1C)[C@@]24OO3 [ARTEMETHER] | 351 | – | – | – | –
CC1CCC2(OOC3(CCC(C)CC3C)OO2)C(C)C1 (stereo unspecified) | > 1 | 49 | 110 | – | –
CC[C@@H]1CCCCC12OOC1(CCCC[C@@H]1CC)OO2 (stereo partly specified) | 9.3 | 19 | 23 | 28 | –
CC1CC(C)CC2(C1)OOC1(CC(C)CC(C)C1)OO2 (stereo unspecified) | 6.7 | 15 | 30 | 82 | –
CC1CCCC2(C1)OOC1(CCCC(C)C1)OO2 (stereo unspecified) | 16 | 51 | 76 | – | –
CC1CC(C)(C)CCC12OOC1(CCC(C)(C)CC1C)OO2 (stereo unspecified) | 1.4 | > 1000 | > 1000 | – | –
CCO[C@H]1O[C@@H]2O[C@@]3(C)CC[C@H]4[C@H](C)CC[C@@H]([C@H]1C)[C@@]24OO3 [ARTEMOTIL] | – | 1.4 | 2.7 | 0 | No. of mice dead/day died (Mus musculus [5]): survival beyond 60 days; No. of mice dead/day died (Mus musculus [6]): survival beyond 60 days
C[C@@H]1CCCCC12OOC1(CCCC[C@@H]1C)OO2 (stereo partly specified) [WR-148999] | 8.4 | 32 | 55 | 11 | –
CC1CCCC2(OOC3(CCCC(C)C3C)OO2)C1C (stereo unspecified) | – | 43 | 50 | 3 | –
CC(C)(C)[C@H]1CCCCC12OOC1(CCCC[C@H]1C(C)(C)C)OO2 (stereo partly specified) | 3.4 | 160 | > 300 | – | –
CC1CCC(C(C)C)C2(C1)OOC1(CC(C)CCC1C(C)C)OO2 (stereo unspecified) | 37 | 37 | 47 | 7 | No. of mice dead/day died (Mus musculus [7]): survival beyond 60 days; No. of mice dead/day died (Mus musculus [8]): survival beyond 60 days
CC(C)(C)C1CCC2(CC1)OOC1(CCC(C(C)(C)C)CC1)OO2 (stereo unspecified) | 2.8 | 100 | 200 | – | –
CC1(C)CCC2(CC1)OOC1(CCC(C)(C)CC1)OO2 | 2 | > 1000 | > 1000 | – | –
CC1CCC(C)C2(C1)OOC1(CC(C)CCC1C)OO2 (stereo unspecified) | 17 | 19 | 15 | 13 | No. of mice dead/day died (Mus musculus [9]): survival beyond 60 days; No. of mice dead/day died (Mus musculus [10]): survival beyond 60 days
CC1CCC2(CC1C)OOC1(CCC(C)C(C)C1)OO2 (stereo unspecified) | 4.4 | 10 | 12 | 14 | No. of mice dead/day died (Mus musculus [11]): Survival beyond 60 days; No. of mice dead/day died (Mus musculus [12]): Survival beyond 60 days
CCC[C@@H]1CCCCC12OOC1(CCCC[C@@H]1CCC)OO2 (stereo partly specified) | – | 39 | 84 | – | –
CC1(C)CC(C)(C)CC2(C1)OOC1(CC(C)(C)CC(C)(C)C1)OO2 | 3.6 | > 1000 | > 1000 | – | –
CC(C)C1CCC(C)C2(C1)OOC1(CC(C(C)C)CCC1C)OO2 (stereo unspecified) | 40 | 94 | 140 | – | –
C[C@@H]1CC[C@H]2[C@@H](C)C(=O)O[C@@H]3O[C@@]4(C)CC[C@@H]1[C@]32OO4 [ARTEMISININ] | – | 7.3 | 8.4 | – | –
CC1CCC2(CC1)OOC1(CCC(C)CC1)OO2 (stereo unspecified) | 1.1 | 21 | 23 | 22 | –
